Legend:
[1] = system: MCF7; assay: Induction of apoptosis in human MCF7 cells assessed as necrotic cells at IC50 concentration after 48 hrs using V-FITC and propidium iodide staining by flow cytometry (reference value: 12.61 +/- 7.50 %); format: functional
[2] = system: MCF7; assay: Induction of apoptosis in human MCF7 cells assessed as early apoptotic cells at IC50 concentration after 48 hrs using V-FITC and propidium iodide staining by flow cytometry relative to control; format: functional
[3] = system: MCF7; assay: Induction of apoptosis in human MCF7 cells assessed as early apoptotic cells at IC50 concentration after 24 hrs using V-FITC and propidium iodide staining by flow cytometry relative to control; format: functional
[4] = system: MCF7; assay: Induction of apoptosis in human MCF7 cells assessed as late apoptotic cells at IC50 concentration after 24 hrs using V-FITC and propidium iodide staining by flow cytometry (reference value: 1.11 +/- 0.24 %); format: functional
[5] = system: MCF7; assay: Induction of apoptosis in human MCF7 cells assessed as late apoptotic cells at IC50 concentration after 24 hrs using V-FITC and propidium iodide staining by flow cytometry (reference value: 0.03 +/- 0.01 %); format: functional
[6] = system: MCF7; assay: Induction of apoptosis in human MCF7 cells assessed as necrotic cells at IC50 concentration after 24 hrs using V-FITC and propidium iodide staining by flow cytometry (reference value: 9.55 +/- 0.21 %); format: functional
[7] = system: MCF7; assay: Induction of apoptosis in human MCF7 cells assessed as cell viability at IC50 concentration after 24 hrs using V-FITC and propidium iodide staining by flow cytometry (reference value: 90.42 +/- 0.63 %); format: functional
[8] = system: MCF7; assay: Induction of apoptosis in human MCF7 cells assessed as viable cells at IC50 concentration after 48 hrs using V-FITC and propidium iodide staining by flow cytometry (reference value: 86.26 +/- 7.25 %)
[9] = system: MCF7; assay: Cytotoxicity against human MCF7 cells expressing wild type p53 and ras mutant […]; format: functional, cell-based
[10] = Therapeutic index, ratio of IC50 for human MCF10A cells to IC50 for human MCF7 cells expressing wild type p53 and ras mutant; format: cell-based; settings: MCF10A cells versus MCF7 cells (wild type p53, ras mutant), read-out: Ratio IC50
Procedure, shortened: (§1)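 Ratio of IC50 in non-tumour MCF-10A to IC50 in the tumour line, both from the SRB growth assay described for cytotoxicity.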

[11] = system: MDA-MB-231; assay: Cytotoxicity against human MDA-MB-231 cells expressing high level of p53 […]; format: functional, cell-based
[12] = Cytotoxicity against human MCF10A cells […] by SRB assay; format: cell-based; settings: MCF-10A
[13] = Therapeutic index, ratio of IC50 for human MCF10A cells to IC50 for human MDA-MB-231 cells expressing high level of p53; format: cell-based; settings: MCF10A cells versus MDA-MB-231 cells (high level of p53), read-out: Ratio IC50; procedure, shortened: as §1

| SMILES | Activity [1] | Activity [2] | Activity [3] | Activity [4] | Activity [5] | Activity [6] | Activity [7] | viability [8] | IC50 [9] | selectivity ratio [10] | IC50 [11] | IC50 [12] | selectivity ratio [13] |
| --- | --- | --- | --- | --- | --- | --- | --- | --- | --- | --- | --- | --- | --- |
| Clc1nc(Sc2ccccc2)c2ncn(C3CNc4ccccc4CO3)c2n1 (racemic) | 4.01% | 15.81% | 0.07% | 3.88% | 0.07% | 7.55% | 83.09% | 76.3% | 13.8 µM |  |  |  |  |
| Nc1ccccc1S(=O)(=O)N1CC(n2cnc3c(Cl)nc(Cl)nc32)OCc2ccccc21 (racemic) | 1.99% | 18.89% | 0.02% | 2.77% | 0.28% | 17.61% | 82.1% | 76.34% | 0.82 µM | 1.85 | 0.467 µM | 1.52 µM | 3.25 |
| Cc1cn(C2C[S+]([O-])c3ccccc3CO2)c(=O)[nH]c1=O (racemic) |  |  |  |  |  |  |  |  | 30.1 µM |  |  |  |  |
| O=[N+]([O-])c1ccccc1S(=O)(=O)N1CC(n2cnc3c(Br)ncnc32)OCc2ccccc21 (racemic) | 3.76% | 24.43% | 0% | 4.19% | 0% | 8.04% | 91.95% | 67.6% | 3.62 µM |  |  |  |  |
| O=[N+]([O-])c1ccccc1S(=O)(=O)N1CC(n2cnc3nc(Cl)nc(Cl)c32)OCc2ccccc21 (racemic) | 2.48% | 13.93% | 0.02% | 3.8% | 0.02% | 4.94% | 95.03% | 79.78% | 0.99 µM | 1.27 | 0.318 µM | 1.27 µM | 4 |
| O=[N+]([O-])c1ccccc1S(=O)(=O)N1CC(n2cnc3c(Cl)nc(Cl)nc32)OCc2ccccc21 (racemic) | 3.43% | 19.61% | 0.01% | 2.64% | 0.01% | 8.33% | 91.65% | 74.31% | 0.383 µM | 4 | 0.28 µM | 1.53 µM | 5.5 |
| COC(CN(c1ccccc1CO)S(=O)(=O)c1ccc([N+](=O)[O-])cc1)n1cnc2c(Cl)nc(Cl)nc21 (racemic) | 4.81% | 43.3% | 0.02% | 2.17% | 0.18% | 4.88% | 94.76% | 49.71% | 0.355 µM | 5.25 | 0.409 µM | 1.86 µM | 4.55 |
| Cc1cn(C2CS(=O)(=O)c3ccccc3CO2)c(=O)[nH]c1=O (racemic) |  |  |  |  |  |  |  |  | 12.7 µM |  |  |  |  |
| O=[N+]([O-])c1ccc(S(=O)(=O)N2CC(n3cnc4c(Br)ncnc43)OCc3ccccc32)cc1 (racemic) | 10.92% | 35.64% | 0.01% | 2.4% | 0.01% | 4.26% | 95.7% | 51.04% | 1.23 µM |  |  |  |  |
| Cc1cn(C2CN(S(=O)(=O)c3ccccc3[N+](=O)[O-])c3ccccc3CO2)c(=O)[nH]c1=O (racemic) |  |  |  |  |  |  |  |  | 45.2 µM |  |  |  |  |
| c1ccc(Sc2nc(Sc3ccccc3)c3ncn(C4CNc5ccccc5CO4)c3n2)cc1 (racemic) | 4.98% | 18.64% | 0% | 4.52% | 0.07% | 12.68% | 87.29% | 71.84% | 9.71 µM |  |  |  |  |
| Cc1cn(C2CN(S(=O)(=O)c3ccc([N+](=O)[O-])cc3)c3ccccc3CO2)c(=O)[nH]c1=O (configuration not stated) |  |  |  |  |  |  |  |  | 39.8 µM |  |  |  |  |

Source: ChEMBL document CHEMBL1649390, “New (RS)-benzoxazepin-purines with antitumour activity: The chiral switch from (RS)-2,6-dichloro-9-[1-(p-nitrobenzenesulfonyl)-1,2,3,5-tetrahydro-4,1-benzoxazepin-3-yl]-9H-purine” (Eur J Med Chem, 2011)
